Assay results published in ChEMBL document CHEMBL1124473, “Synthesis and antiproliferative effects of novel 5'-fluorinated analogues of 5'-deoxy-5'-(methylthio)adenosine” (J Med Chem, 1989).

Legend:
L5178Y [1] = assay: Compound was evaluated for its ability to inhibit growth by 50% at 48 hr in L5178Y murine leukemia cells; assay type: functional, cell-based; conditions: Mus musculus
L1210 [2] = assay: Compound was evaluated for its ability to inhibit growth by 50% at 48 hr in L1210 murine leukemia cells; assay type: functional, cell-based; conditions: Mus musculus, L1210, 48 h
L1210 [3] = assay: Compound was evaluated for effect on polyamine pools in the L1210 murine leukemia cell lines by the inhibition of put at 600 uM; assay type: functional, Mus musculus
L1210 [4] = assay: Compound was evaluated for effect on polyamine pools in the L1210 murine leukemia cell lines by the inhibition of spermidine synthase at 600 uM; assay type: functional, Mus musculus
L5178Y [5] = assay: Compound was evaluated for effect on polyamine pools in the L5178Y murine leukemia cell lines by the inhibition of put at 60 uM; assay type: functional, Mus musculus
L5178Y [6] = assay: Compound was evaluated for effect on polyamine pools in the L5178Y murine leukemia cell lines by the inhibition of spermidine synthase at 60 uM; assay type: functional, Mus musculus
L5178Y [7] = assay: Compound was evaluated for effect on polyamine pools in the L5178Y murine leukemia cell lines by the inhibition of spermine synthase at 60 uM; assay type: functional, Mus musculus
L5178Y [8] = assay: Inhibition of growth of L5178Y murine leukemia cell line in percent of control at 60 uM; assay type: functional, Mus musculus; set-up: scale not given: the % may be the effect or the level left
How it was run: (§1)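 Cultures in RPMI 1640 with 10% Nu Serum IV and HEPES/MOPS buffer, treated at 0 h with the listed concentration from DMSO stock diluted in serum-free medium. Cell number by electronic particle counting after 48 h, expressed as % of untreated control. Average of at least three separate experiments.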

L1210 [9] = assay: Inhibition of growth of L1210 murine leukemia cell line in percent of control at 600 uM; assay type: functional, Mus musculus; set-up: scale not given: the % may be the effect or the level left; how it was run: as §1
L1210 [10] = assay: Compound was evaluated for effect on polyamine pools in the L1210 murine leukemia cell lines by the inhibition of spermine synthase at 600 uM; assay type: functional, Mus musculus
L1210 [11] = assay: Compound was evaluated for effect on polyamine pools in the L1210 murine leukemia cell lines by the inhibition of put at 200 uM; assay type: functional, Mus musculus
L1210 [12] = assay: Compound was evaluated for effect on polyamine pools in the L1210 murine leukemia cell lines by the inhibition of spermidine synthase at 200 uM; assay type: functional, Mus musculus
L1210 [13] = assay: Compound was evaluated for effect on polyamine pools in the L1210 murine leukemia cell lines by the inhibition of spermine synthase at 200 uM; assay type: functional, Mus musculus
L5178Y [14] = assay: Compound was evaluated for effect on polyamine pools in the L5178Y murine leukemia cell lines by the inhibition of put at 200 uM; assay type: functional, Mus musculus
L5178Y [15] = assay: Compound was evaluated for effect on polyamine pools in the L5178Y murine leukemia cell lines by the inhibition of spermidine synthase at 200 uM; assay type: functional, Mus musculus
L5178Y [16] = assay: Compound was evaluated for effect on polyamine pools in the L5178Y murine leukemia cell lines by the inhibition of spermine synthase at 200 uM; assay type: functional, Mus musculus
L5178Y [17] = assay: Inhibition of growth of L5178Y murine leukemia cell line in percent of control at 200 uM; assay type: functional, Mus musculus; set-up: scale not given: the % may be the effect or the level left; how it was run: as §1
L1210 [18] = assay: Inhibition of growth of L1210 murine leukemia cell line in percent of control at 200 uM; assay type: functional, Mus musculus; set-up: scale not given: the % may be the effect or the level left; how it was run: as §1
[19] = target: T1, S-methyl-5'-thioadenosine phosphorylase (Mus musculus, UniProt Q9CQ65); assay: Compound was evaluated for the inhibition of mouse liver MTA phosphorylase
T1 sequence (Q9CQ65 whole entry): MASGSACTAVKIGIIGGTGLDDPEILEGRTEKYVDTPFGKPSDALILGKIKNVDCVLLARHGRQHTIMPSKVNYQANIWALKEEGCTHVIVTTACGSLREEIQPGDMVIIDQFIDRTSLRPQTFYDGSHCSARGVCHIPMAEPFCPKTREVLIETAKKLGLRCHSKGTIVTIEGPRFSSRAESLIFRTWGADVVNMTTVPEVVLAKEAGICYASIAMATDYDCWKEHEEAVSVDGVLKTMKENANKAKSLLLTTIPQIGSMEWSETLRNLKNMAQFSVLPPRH
How it was run: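 Mouse liver enzyme, partially purified (acid precipitation, 65 °C heat step, DEAE-Sephacel). 0.1 mL reaction: 4 μmol potassium phosphate pH 7.4, 0.1 μmol DTT, 20 μg BSA, 50 nmol MTA, ~2 × 10^5 cpm [methyl-3H]MTA; 10 min, 37 °C. Stopped with charcoal/TCA; [3H]MTRP in supernatant counted by liquid scintillation.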

CSC(F)[C@H]1OC(n2cnc3c(N)ncnc32)[C@H](O)[C@@H]1O (stereo not given in full)
IC50 (L5178Y [1]): 0.7 µM
IC50 (L1210 [2]): 2 µM

CSC[C@H]1O[C@@H](n2cnc3c(N)ncnc32)[C@H](O)[C@@H]1O [METHYLTHIOADENOSINE]
Activity (L1210 [3]): 3.64 nM (10e6*cells)-1
Activity (L1210 [4]): 1.59 nM (10e6*cells)-1
Activity (L5178Y [5]): 1.24 nM (10e6*cells)-1
Activity (L5178Y [6]): 3.03 nM (10e6*cells)-1
Activity (L5178Y [7]): 0.47 nM (10e6*cells)-1
IC50 (L5178Y [1]): 60 µM
Control (L5178Y [8]): 57%
Control (L1210 [9]): 53%
IC50 (L1210 [2]): 600 µM
Activity (L1210 [10]): 0.2 nM (10e6*cells)-1

Nc1ncnc2c1ncn2C1O[C@H](CSCF)[C@@H](O)[C@H]1O (stereo not given in full)
Activity (L1210 [11]): 0.62 nM/10e6
Activity (L1210 [12]): 2.93 nM (10e6*cells)-1
Activity (L1210 [13]): 0.6 nM (10e6*cells)-1
Activity (L5178Y [14]): 0.41 nM (10e6*cells)-1
Activity (L5178Y [15]): 2.47 nM (10e6*cells)-1
Activity (L5178Y [16]): 1.32 nM (10e6*cells)-1
IC50 (L5178Y [1]): 200 µM
Control (L5178Y [17]): 45%
Control (L1210 [18]): 67%
IC50 (L1210 [2]): 300 µM
Ki [19]: 3.3 µM

Nc1ncnc2c1ncn2C1O[C@H](CI)[C@@H](O)[C@H]1O (stereo not given in full)
IC50 (L5178Y [1]): 2 µM
IC50 (L1210 [2]): 300 µM
